Experimental findings from ChEMBL document CHEMBL1926544, “Tyrosine-based 1-(S)-[3-hydroxy-2-(phosphonomethoxy)propyl]cytosine and -adenine ((S)-HPMPC and (S)-HPMPA) prodrugs: synthesis, stability, antiviral activity, and in vivo transport studies” (J Med Chem, 2011) are described below.

Data set [1] concerns Human betaherpesvirus 5. As to the kind of experiment: Antiviral activity against HCMV Towne infected in HFF cells incubated for 10 days by plaque reduction assay. The format is functional, organism-based. The gist of the method:
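Towne strain (plaque-purified P0) on HFF cells, about 100 plaques per well. Drug overlay (100 µM down to 0.03 µM), about 10 days incubation, crystal violet staining, microscopic plaques counted. IC50 from regression of % plaque reduction versus no-drug wells. Duplicate; ganciclovir as positive control.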
(In general: Plaque reduction counts the foci of infection that form in a cell layer.)

Data set [2] concerns Vaccinia virus. As to the kind of experiment: Antiviral activity against Vaccinia virus Copenhagen infected in HFF cells incubated for 3 days by plaque reduction assay. The format is functional, organism-based, Orthopoxvirus vaccinia.
Data set [3] has as its system Human alphaherpesvirus 1. As to the kind of experiment: Antiviral activity against HSV1 KOS infected in HFF cells incubated for 3 days by plaque reduction assay. The format is functional, organism-based. The gist of the method: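 HFF monolayer plaque reduction, about 100 plaques per well. Drug overlay (100 µM down to 0.03 µM), about 3 days incubation, crystal violet staining, macroscopic plaques counted. IC50 from regression of % plaque reduction relative to no-drug wells. Duplicate; acyclovir run as positive control.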

A short description of data set [4]: Antiviral activity against Cowpox virus Brighton infected in HFF cells incubated for 3 days by plaque reduction assay. The class given is functional, cell-based, Cowpox virus (Brighton Red).
In data set [5] the test system is HFF. Kind of data set: Cytotoxicity against HFF cells after 48 hrs by visual cytotoxicity observation assay. The class given is cell-based, Homo sapiens. The settings on record: Homo sapiens, HFF, 48 h.
The test system of data set [6] is KB. As to the kind of experiment: Cytotoxicity against human KB cells after 48 hrs by crystal violet staining based spectrophotometric analysis. The format is cell-based. The gist of the method:
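KB cells at 5000 per well, left overnight at 37 °C. Compound added at eight concentrations in triplicate, 48 h at 37 °C in CO2 (two population doublings). Cells ethanol-fixed and crystal violet stained; dye eluted with acidified ethanol, read at 570 nm. IC50 by regression of % inhibition against log concentration.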

Data set [7] in a line: Half life in phosphate buffer at pH 7.4 at 37 degC assessed as half life by LC/MS analysis. The class given is physicochemical.
Data set [8] can be described thus: Half life in phosphate buffer at pH 6.5 at 37 degC by LC/MS analysis. The format is physicochemical.
The nature of data set [9]: Half life in Sprague-Dawley rat intestinal homogenate at pH 6.5 by LC/MS analysis. The class given is ADME, tissue-based, Intestine. The method, boiled down:
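Compound stock (1 mg/ml, 400 µL) mixed with 260 µL buffer and 140 µL homogenate, 37 °C. Samples taken over time, quenched with methanol, centrifuged, supernatant analysed by LC-MS (C18, acetonitrile gradient in ammonium acetate pH 5.5). Run separately for each phosphorus diastereomer.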

The mark [10] stands for this setting: Human betaherpesvirus 5, Towne, HFF, 240 h.
Setting [11] is: Orthopoxvirus vaccinia, Copenhagen, HFF, 72 h.
[12] abbreviates: Human alphaherpesvirus 1, KOS, HFF, 72 h.

Take `Nc1ncnc2c1ncn2C[C@H]1COP(=O)(O)CO1`: the half-inhibitory concentration (IC50) is 1.3 µM in data set [1] (setting [10]); 1 µM in data set [2] (setting [11]); 30 µM in data set [3] (setting [12]); 0.6 µM in data set [4] (Cowpox virus, HFF, 72 h); 100 µM in data set [5]; greater than 100 µM in [6].
`CC(C)CNC(=O)[C@@H](N)Cc1ccc(OP(=O)(O)CO[C@H](CO)Cn2cnc3c(N)ncnc32)cc1`: the IC50 is 0.29 µM in data set [1] (setting [10]); 0.5 µM in data set [2] (setting [11]); 45 µM in data set [3] (setting [12]); 3 µM in [4] (Cowpox virus, HFF, 72 h); 100 µM in [5]; greater than 100 µM in data set [6].
Turning to `COC(=O)[C@@H](N)Cc1ccc(O[P@@]2(=O)CO[C@@H](Cn3ccc(N)nc3=O)CO2)cc1`, the half-life is 2.02 h in data set [7], 4.27 h in data set [8] and less than 0.5 h in data set [9].
Regarding `COC(=O)[C@@H](N)Cc1ccc(O[P@]2(=O)CO[C@@H](Cn3ccc(N)nc3=O)CO2)cc1`, the half-life in data set [7] is 0.317 h; in [8], 0.933 h; in data set [9] it was less than 0.5 h.
As for `COC(=O)[C@H](N)Cc1ccc(O[P@@]2(=O)CO[C@@H](Cn3ccc(N)nc3=O)CO2)cc1`, the half-life in data set [7] worked out at 2.1 h; in data set [8], 6.42 h; in data set [9] it was 3.5 h.
The matching figures for `COC(=O)[C@H](N)Cc1ccc(O[P@]2(=O)CO[C@@H](Cn3ccc(N)nc3=O)CO2)cc1`: 0.35 h, 1.52 h and 1.2 h.
The matching figures for `CC(C)OC(=O)[C@@H](N)Cc1ccc(O[P@@]2(=O)CO[C@@H](Cn3ccc(N)nc3=O)CO2)cc1`: 3.98 h, 12.8 h and less than 0.5 h.
Consider `CC(C)OC(=O)[C@@H](N)Cc1ccc(O[P@]2(=O)CO[C@@H](Cn3ccc(N)nc3=O)CO2)cc1`, for which the half-life in data set [7] is 0.367 h; in [8], 2.02 h; in [9] it was less than 0.5 h.
The matching figures for `CC(C)(C)NC(=O)[C@H](N)Cc1ccc(O[P@@]2(=O)CO[C@@H](Cn3ccc(N)nc3=O)CO2)cc1`: 10.5 h, 28.9 h and 28.9 h.
The like results for `CC(C)(C)NC(=O)[C@H](N)Cc1ccc(O[P@]2(=O)CO[C@@H](Cn3ccc(N)nc3=O)CO2)cc1` were, in that order, 1 h, 3.5 h and 3.85 h.
Take `COC(=O)[C@@H](N)Cc1ccc(O[P@@]2(=O)CO[C@@H](Cn3cnc4c(N)ncnc43)CO2)cc1`: the half-life in data set [8] was 5.5 h; in [9], less than 0.5 h.
With `COC(=O)[C@@H](N)Cc1ccc(O[P@]2(=O)CO[C@@H](Cn3cnc4c(N)ncnc43)CO2)cc1`, the half-life in data set [8] was 0.917 h; in data set [9], less than 0.5 h.
Take `CC(C)CNC(=O)[C@@H](N)Cc1ccc(O[P@@]2(=O)CO[C@@H](Cn3cnc4c(N)ncnc43)CO2)cc1`: the half-life stood at 3.85 h in data set [7], 12.8 h in data set [8] and 12.8 h in data set [9].
On to `CC(C)CNC(=O)[C@@H](N)Cc1ccc(O[P@]2(=O)CO[C@@H](Cn3cnc4c(N)ncnc43)CO2)cc1`, for which the half-life in data set [7] was 0.433 h; in data set [8] it was 2.03 h; in data set [9] it was 1.9 h.
The matching figures for `COC(=O)[C@H](Cc1ccc(O[P@@]2(=O)CO[C@@H](Cn3cnc4c(N)ncnc43)CO2)cc1)NC(=O)[C@@H](N)C(C)C`: 1.1 h, 5.77 h and less than 0.5 h.
As to `COC(=O)[C@H](Cc1ccc(O[P@]2(=O)CO[C@@H](Cn3cnc4c(N)ncnc43)CO2)cc1)NC(=O)[C@@H](N)C(C)C`, the half-life in data set [7] was 0.25 h; in data set [8] it was 1.58 h; in data set [9] it was less than 0.5 h.
For the molecule `Nc1ncnc2c1ncn2C[C@@H](CO)OCP(=O)(O)O`, the half-maximal inhibitory concentration (IC50) was 0.41 µM in data set [1] (setting [10]); 2 µM in data set [2] (setting [11]); 35 µM in [3] (setting [12]); 4 µM in data set [4] (Cowpox virus, HFF, 72 h); 100 µM in [5]; greater than 100 µM in data set [6].
Regarding `C/C(=N\NC(N)=S)c1ccccn1`, the IC50 in data set [6] turned out to be 3 µM.
As for `COC(=O)[C@@H](N)Cc1ccc(OP2(=O)CO[C@@H](Cn3ccc(N)nc3=O)CO2)cc1` (mixture of isomers), the concentration for half-maximal inhibition (IC50) was 0.23 µM in data set [1] (setting [10]); 4 µM in data set [2] (setting [11]); 25 µM in data set [3] (setting [12]); 50 µM in data set [4] (Cowpox virus, HFF, 72 h); greater than 100 µM in [5]; greater than 100 µM in data set [6].
As to `COC(=O)[C@H](N)Cc1ccc(OP2(=O)CO[C@@H](Cn3ccc(N)nc3=O)CO2)cc1` (mixture of isomers), the IC50 in data set [1] (setting [10]) is 0.2 µM; in [2] (setting [11]) it was 25 µM; in [3] (setting [12]), 35 µM; in [4] (Cowpox virus, HFF, 72 h), 35 µM; in data set [5], greater than 100 µM; in data set [6], greater than 100 µM.
`CC(C)(C)NC(=O)[C@H](N)Cc1ccc(OP2(=O)CO[C@@H](Cn3ccc(N)nc3=O)CO2)cc1` (mixture of isomers): the half-inhibitory concentration (IC50) was less than 0.1 µM in data set [1] (setting [10]); 10 µM in data set [2] (setting [11]); 1.5 µM in data set [3] (setting [12]); 20 µM in data set [4] (Cowpox virus, HFF, 72 h); greater than 100 µM in [5]; greater than 100 µM in [6].
Take `COC(=O)[C@H](Cc1ccc(OP2(=O)CO[C@@H](Cn3ccc(N)nc3=O)CO2)cc1)NC(=O)[C@@H](N)C(C)C` (mixture of isomers): the IC50 is less than 0.1 µM in [1] (setting [10]); 20 µM in data set [2] (setting [11]); 15 µM in data set [3] (setting [12]); 30 µM in data set [4] (Cowpox virus, HFF, 72 h); greater than 100 µM in data set [6].
Turning to `COC(=O)[C@H](Cc1ccc(OP2(=O)CO[C@@H](Cn3cnc4c(N)ncnc43)CO2)cc1)NC(=O)[C@@H](N)C(C)C` (mixture of isomers), the half-inhibitory concentration (IC50) in [1] (setting [10]) was 0.3 µM; in data set [2] (setting [11]) it was 4 µM; in data set [3] (setting [12]) it was 35 µM; in [4] (Cowpox virus, HFF, 72 h), 8 µM; in data set [5], greater than 100 µM; in data set [6], greater than 100 µM.
With `CC(C)OC(=O)[C@@H](N)Cc1ccc(OP2(=O)CO[C@@H](Cn3ccc(N)nc3=O)CO2)cc1` (mixture of isomers; form 1), the IC50 was 0.12 µM in data set [1] (setting [10]); 30 µM in data set [2] (hff); 20 µM in data set [3] (hff); 40 µM in [4] (hff); greater than 100 µM in data set [5]; greater than 100 µM in data set [6].
Regarding `COC(=O)[C@@H](N)Cc1ccc(OP2(=O)CO[C@@H](Cn3cnc4c(N)ncnc43)CO2)cc1` (mixture of isomers; form 1), the half-inhibitory concentration (IC50) is 0.45 µM in data set [1] (setting [10]); 3 µM in data set [2] (setting [11]); 25 µM in data set [3] (setting [12]); 7 µM in [4] (Cowpox virus, HFF, 72 h); greater than 100 µM in data set [5]; greater than 100 µM in data set [6].
For the molecule `CC(C)CNC(=O)[C@@H](N)Cc1ccc(OP2(=O)CO[C@@H](Cn3cnc4c(N)ncnc43)CO2)cc1` (mixture of isomers; form 1), the concentration for half-maximal inhibition (IC50) in data set [1] (hff) was 0.3 µM; in data set [2] (hff), 4.5 µM; in data set [3] (setting [12]), 50 µM; in [4] (hff), 7 µM; in data set [5], greater than 100 µM; in data set [6] it was greater than 100 µM.
Consider `COC(=O)[C@@H](N)Cc1ccc(OP2(=O)CO[C@@H](Cn3cnc4c(N)ncnc43)CO2)cc1` (mixture of isomers; form 2), for which the values for the concentration for half-maximal inhibition (IC50) in [3] (hff) and in data set [4] (hff) were 35 µM and 3.5 µM, respectively.
Consider `CC(C)OC(=O)[C@@H](N)Cc1ccc(OP2(=O)CO[C@@H](Cn3ccc(N)nc3=O)CO2)cc1` (mixture of isomers; form 2), for which the 50% inhibitory concentration (IC50) in data set [1] (hff) stood at 0.22 µM; in data set [2] (hff), 8 µM; in [3] (hff), 3 µM; in data set [4] (hff), 10 µM.
With `CC(C)CNC(=O)[C@@H](N)Cc1ccc(OP2(=O)CO[C@@H](Cn3cnc4c(N)ncnc43)CO2)cc1` (mixture of isomers; form 3), the figures for the half-inhibitory concentration (IC50) in data set [1] (hff), in data set [2] (hff) and in data set [4] (hff) were 0.55 µM, 1 µM and 2.5 µM, respectively.
For the molecule `Nc1nc2c(ncn2COCCO)c(=O)[nH]1` [ACYCLOVIR], it took 0.6 µM to reach half-maximal inhibition in data set [3] (setting [12]) (IC50).
`Nc1ccn(C[C@@H](CO)OCP(=O)(O)O)c(=O)n1` [CIDOFOVIR]: the IC50 in data set [1] (setting [10]) is 0.28 µM; in data set [4] (Cowpox virus, HFF, 72 h) it was 30 µM; in [5], 100 µM; in [6] it was greater than 100 µM.
As to `Nc1ccn(C[C@H]2COP(=O)(O)CO2)c(=O)n1` [CYCLIC CIDOFOVIR], the IC50 in data set [3] (setting [12]) was 50 µM; in data set [4] (Cowpox virus, HFF, 72 h) it was 30 µM; in data set [5] it was greater than 100 µM; in [6] it was greater than 100 µM.
`Nc1nc2c(ncn2COC(CO)CO)c(=O)[nH]1` [GANCICLOVIR]: the results for the IC50 in [1] (setting [10]) and in [5] were 0.14 µM and greater than 100 µM, respectively.

The IC50 is the midpoint of a concentration-inhibition curve. Low values mean inhibition by little substance, high ones a need for much substance. For orientation: half-life means the time in which the quantity being followed falls by half.
